Assay results from ChEMBL document CHEMBL1671684, “In vitro resistance profile of the hepatitis C virus NS3/4A protease inhibitor TMC435” (Antimicrob Agents Chemother, 2010).
pEC50, pIC50, pKi: −log10 of the molar value. Calls of active or inactive are those of the source. No cut-off for these calls is given here.

How the values were obtained:
Hepatitis C virus [1] = assay: Antiviral activity against Hepatitis C virus subtype 1b expressing WT NS3 infected in HuH7 cells after 48 hrs by luciferase reporter assay; assay type: functional, organism-based, Hepacivirus hominis; conditions: genotype 1b, Huh-7, 48 h
Summary of the method: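 Huh7-lunet cells were electroporated with 10 μg wild-type genotype 1b subgenomic replicon RNA (clone ET; luciferase reporter; E1202G, T1280I, K1846T). They were seeded at 4,000 cells/well over a nine-point compound dilution series. After 48 h at 37°C, 5% CO2, luciferase reagent was added 1:1, followed by 10–20 min in the dark and a luminescence read. EC50 is the median of individual-experiment EC50s.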

Hepatitis C virus [2] = assay: Antiviral activity against Hepatitis C virus subtype 1b expressing NS3 V36L mutant infected in HuH7 cells after 48 hrs by luciferase reporter assay; assay type: functional, organism-based, Hepacivirus hominis; conditions: genotype 1b, Huh-7, 48 h
Summary of the method: (§1)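 Genotype 1b con1 subgenomic bicistronic replicon (clone ET) with luciferase reporter and adaptive mutations E1202G, T1280I, K1846T, carrying site-directed NS3 single or double mutations. 10 μg wild-type or mutant replicon RNA electroporated into Huh7-lunet cells, seeded 4,000 cells/well over a nine-point inhibitor dilution series, 48 h at 37°C, 5% CO2, then luminescence read. EC50 taken as median of individual experiments; fold change relative to parental replicon EC50.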

Hepatitis C virus [3] = assay: Antiviral activity against Hepatitis C virus subtype 1b expressing NS3 V36M mutant infected in HuH7 cells after 48 hrs by luciferase reporter assay; assay type: functional, organism-based, Hepacivirus hominis; conditions: genotype 1b, Huh-7, 48 h; summary of the method: as §1
Hepatitis C virus [4] = assay: Antiviral activity against Hepatitis C virus subtype 1b expressing NS3 Q80L mutant infected in HuH7 cells after 48 hrs by luciferase reporter assay; assay type: functional, organism-based, Hepacivirus hominis; conditions: genotype 1b, Huh-7, 48 h; summary of the method: as §1
Hepatitis C virus [5] = assay: Antiviral activity against Hepatitis C virus subtype 1b expressing NS3 R155K mutant infected in HuH7 cells after 48 hrs by luciferase reporter assay; assay type: functional, organism-based, Hepacivirus hominis; conditions: genotype 1b, Huh-7, 48 h; summary of the method: as §1
Hepatitis C virus [6] = assay: Antiviral activity against Hepatitis C virus subtype 1b expressing NS3 R155G mutant infected in HuH7 cells after 48 hrs by luciferase reporter assay; assay type: functional, organism-based, Hepacivirus hominis; conditions: genotype 1b, Huh-7, 48 h; summary of the method: as §1
Hepatitis C virus [7] = assay: Antiviral activity against Hepatitis C virus subtype 1b expressing NS3 D168E mutant infected in HuH7 cells after 48 hrs by luciferase reporter assay; assay type: functional, organism-based, Hepacivirus hominis; conditions: genotype 1b, Huh-7, 48 h; summary of the method: as §1
Hepatitis C virus [8] = assay: Antiviral activity against Hepatitis C virus subtype 1b expressing NS3 D168T mutant infected in HuH7 cells after 48 hrs by luciferase reporter assay; assay type: functional, organism-based, Hepacivirus hominis; conditions: genotype 1b, Huh-7, 48 h; summary of the method: as §1
Hepatitis C virus [9] = assay: Antiviral activity against Hepatitis C virus subtype 1b expressing NS3 V170A mutant infected in HuH7 cells after 48 hrs by luciferase reporter assay; assay type: functional, organism-based, Hepacivirus hominis; conditions: genotype 1b, Huh-7, 48 h; summary of the method: as §1
Hepatitis C virus [10] = assay: Antiviral activity against Hepatitis C virus subtype 1b expressing NS3 F43S and Q80R mutant infected in HuH7 cells after 48 hrs by luciferase reporter assay; assay type: functional, organism-based, Hepacivirus hominis; conditions: genotype 1b, Huh-7, 48 h; summary of the method: as §1
Hepatitis C virus [11] = assay: Ratio of EC50 for Hepatitis C virus subtype 1b expressing NS3 V36 M mutant to EC50 for Hepatitis C virus subtype 1b expressing WT NS3 infected in HuH7 cells after 48 hrs by luciferase reporter assay; assay type: functional, Hepacivirus hominis, genotype 1b, Huh-7
Summary of the method: (§2)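 Transient replicon assay: site-directed single or multiple NS3 mutations engineered into genotype 1b (con1, clone ET) subgenomic bicistronic replicon with luciferase reporter and adaptive mutations E1202G, T1280I, K1846T. Huh7-lunet cells electroporated with 10 μg wild-type or mutant replicon RNA, seeded 4,000 cells/well with nine-point inhibitor dilution; 48 h, 37°C, 5% CO2; luminescence read-out. EC50 as median of individual experiments; fold change versus parental replicon EC50.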

Hepatitis C virus [12] = assay: Ratio of EC50 for Hepatitis C virus subtype 1b expressing NS3 F43S mutant to EC50 for Hepatitis C virus subtype 1b expressing WT NS3 infected in HuH7 cells after 48 hrs by luciferase reporter assay; assay type: functional, Hepacivirus hominis, genotype 1b, Huh-7; summary of the method: as §2
Hepatitis C virus [13] = assay: Ratio of EC50 for Hepatitis C virus subtype 1b expressing NS3 T54A mutant to EC50 for Hepatitis C virus subtype 1b expressing WT NS3 infected in HuH7 cells after 48 hrs by luciferase reporter assay; assay type: functional, Hepacivirus hominis, genotype 1b, Huh-7; summary of the method: as §2
Hepatitis C virus [14] = assay: Ratio of EC50 for Hepatitis C virus subtype 1b expressing NS3 Q80R mutant to EC50 for Hepatitis C virus subtype 1b expressing WT NS3 infected in HuH7 cells after 48 hrs by luciferase reporter assay; assay type: functional, Hepacivirus hominis, genotype 1b, Huh-7; summary of the method: as §2
Hepatitis C virus [15] = assay: Ratio of EC50 for Hepatitis C virus subtype 1b expressing NS3 Q80L mutant to EC50 for Hepatitis C virus subtype 1b expressing WT NS3 infected in HuH7 cells after 48 hrs by luciferase reporter assay; assay type: functional, Hepacivirus hominis, genotype 1b, Huh-7; summary of the method: as §2
Hepatitis C virus [16] = assay: Ratio of EC50 for Hepatitis C virus subtype 1b expressing NS3 Q80R and D168A mutant to EC50 for Hepatitis C virus subtype 1b expressing WT NS3 infected in HuH7 cells after 48 hrs by luciferase reporter assay; assay type: functional, Hepacivirus hominis, genotype 1b, Huh-7; summary of the method: as §2
Hepatitis C virus [17] = assay: Antiviral activity against Hepatitis C virus subtype 1b expressing NS3 Q41R mutant infected in HuH7 cells after 48 hrs by luciferase reporter assay; assay type: functional, organism-based, Hepacivirus hominis; conditions: genotype 1b, Huh-7, 48 h; summary of the method: as §1
Hepatitis C virus [18] = assay: Ratio of EC50 for Hepatitis C virus subtype 1b expressing NS3 Q41R mutant to EC50 for Hepatitis C virus subtype 1b expressing WT NS3 infected in HuH7 cells after 48 hrs by luciferase reporter assay; assay type: functional, Hepacivirus hominis, genotype 1b, Huh-7; summary of the method: as §2
[19] = Inhibition of Hepatitis C virus subtype 1a NS3/4A protease
Hepatitis C virus [20] = assay: Antiviral activity against Hepatitis C virus subtype 1b infected in HuH7 cells after 72 hrs by luciferase reporter gene assay; conditions: genotype 1b, Huh-7, 72 h
[21] = Inhibition of Hepatitis C virus subtype 5a NS3/4A protease
[22] = Inhibition of Hepatitis C virus subtype 6a NS3/4A protease
Hepatitis C virus [23] = assay: Antiviral activity against Hepatitis C virus subtype 2a JFH1 infected in HuH7.5 cells assessed as occurrence of the viral-induced CPE at 4000 nM after 3 days by luciferase reporter assay; assay type: functional, organism-based; conditions: Hepacivirus hominis
Hepatitis C virus [24] = assay: Antiviral activity against Hepatitis C virus subtype 2a JFH1 infected in HuH7.5 cells assessed as viral RNA replication after initial decline at 500 nM after 3 days by TaqMan RT-PCR; assay type: functional, organism-based; conditions: Hepacivirus hominis
Hepatitis C virus [25] = assay: Antiviral activity against Hepatitis C virus subtype 2a JFH1 infected in HuH7.5 cells assessed as decline in viral RNA replication at 500 nM after 14 passages by TaqMan RT-PCR; assay type: functional, organism-based; conditions: Hepacivirus hominis
Summary of the method: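 Huh7.5 cells electroporated with JFH-1wt RNA (genotype 2a, no reporter) in Cytomix with 2 mM ATP and 5 mM glutathione, then 500,000 cells seeded. From day 3, cells passaged with inhibitor at 500 nM or vehicle. HCV RNA quantified at each passage by TaqMan real-time RT-PCR, normalised to host RPL13A RNA by comparative CT. Day-3 level set as 100%.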

Hepatitis C virus [26] = assay: Antiviral activity against Hepatitis C virus infected in HuH7 cells assessed as cell viability at 10 times EC50 after 2 to 3 weeks by neutral red assay in presence of 1,000 ug/ml G418; assay type: functional, organism-based; conditions: Hepacivirus hominis; Huh-7
Summary of the method: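 Huh7-Luc genotype 1b (con1, clone ET) replicon cells, 20,000 per 10-cm dish in DMEM with 1,000 μg/ml G418. Cells got one inhibitor or a two-inhibitor combination, dosed as multiples of each inhibitor's EC50 from a genotype 1b luciferase replicon assay. Held at 37°C, 5% CO2, with medium plus compound refreshed twice weekly. After 2–3 weeks, surviving colonies were stained with neutral red and counted. Three independent experiments.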

Hepatitis C virus [27] = assay: Antiviral activity against Hepatitis C virus subtype 1a infected in human assessed as suppression of viral RNA level at 200 mg administered SID for 5 days measured after 3 days last postdose; assay type: functional, organism-based; conditions: Hepacivirus hominis

Structure (SMILES)	pEC50 (Hepatitis C virus [1])	pEC50 (Hepatitis C virus [2])	pEC50 (Hepatitis C virus [3])	pEC50 (Hepatitis C virus [4])	pEC50 (Hepatitis C virus [5])	pEC50 (Hepatitis C virus [6])	pEC50 (Hepatitis C virus [7])	pEC50 (Hepatitis C virus [8])	pEC50 (Hepatitis C virus [9])	pEC50 (Hepatitis C virus [10])	Ratio EC50 (Hepatitis C virus [11])	Ratio EC50 (Hepatitis C virus [12])	Ratio EC50 (Hepatitis C virus [13])	Ratio EC50 (Hepatitis C virus [14])	Ratio EC50 (Hepatitis C virus [15])	Ratio EC50 (Hepatitis C virus [16])	pEC50 (Hepatitis C virus [17])	Ratio EC50 (Hepatitis C virus [18])	also measured
CC(C)(C)NC(=O)N[C@H](C(=O)N1C[C@H]2[C@@H]([C@H]1C(=O)NC(CC1CCC1)C(=O)C(N)=O)C2(C)C)C(C)(C)C (stereo not given in full) [BOCEPREVIR]	6.83	6.96	6.66	6.88	6.13	5.35	7.16	6.52	5.81	5.81	1.8	5.2	2.1	0.5	0.9	0.5	–	–	–
COc1ccc2c(O[C@@H]3C[C@H]4C(=O)N[C@]5(C(=O)O)C[C@H]5/C=C\CCCCC[C@H](NC(=O)OC5CCCC5)C(=O)N4C3)cc(-c3csc(NC(C)C)n3)nc2c1 [CILUPREVIR]	9.10	8.85	8.62	–	6.31	6.00	7.40	6.28	–	9.40	1.2	0.9	0.6	1.6	1.2	1827	8.64	2.8	–
COc1ccc2c(O[C@@H]3C[C@H]4C(=O)N[C@]5(C(=O)NS(=O)(=O)C6CC6)C[C@H]5/C=C\CCCCN(C)C(=O)[C@@H]4C3)cc(-c3nc(C(C)C)cs3)nc2c1C [SIMEPREVIR]	7.96	7.74	7.70	7.92	6.59	6.46	6.52	5.39	7.66	5.74	2	12	0.6	6.9	2.1	2655	7.74	1.7	pKi [19]: 9.40; pEC50 (Hepatitis C virus [20]): 8.10; pIC50 [21]: > 7.89; pIC50 [22]: > 7.89; inhibition (Hepatitis C virus [23]): Active; inhibition (Hepatitis C virus [24]): inactive; inhibition (Hepatitis C virus [25]): Active; inhibition (Hepatitis C virus [26]): inactive; inhibition (Hepatitis C virus [27]): Active
CCC[C@H](NC(=O)[C@@H]1[C@H]2CCC[C@H]2CN1C(=O)[C@@H](NC(=O)[C@@H](NC(=O)c1cnccn1)C1CCCCC1)C(C)(C)C)C(=O)C(=O)NC1CC1 [TELAPREVIR]	6.82	6.52	6.05	–	5.83	5.02	6.95	6.74	–	–	10	6.1	7.5	0.6	–	–	–	–	–
